T cruzi growth-1 = inhibitors of T. cruzi proliferation; T. cruzi beta-gal in NIH3T3, GalScreen luminescence, 90 h; inhibition, % at 8.34 µM; 77,000 compounds, 5.9% hits; AID 624255;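 active = mean inhibition above about 93%, with at least 55% of replicates each passing it, limit read from the data, passing the limit was not always enough; inconclusive = only one of those two conditions holds; inactive = neither condition holds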
IDH1 R132H inh = IDH1 R132H (human) inhibition. inhibition, % at 10 µM. IDH1 R132H reductase, diaphorase/resazurin fluorescence, 60 min. 70,000 compounds, 0.18% hits. O75874. AID 624101; in the data active = inhibition above about 34%; inconclusive = no clear call, values can overlap the other calls; inactive = below about 11%
Target sequence (O75874 whole entry R132H): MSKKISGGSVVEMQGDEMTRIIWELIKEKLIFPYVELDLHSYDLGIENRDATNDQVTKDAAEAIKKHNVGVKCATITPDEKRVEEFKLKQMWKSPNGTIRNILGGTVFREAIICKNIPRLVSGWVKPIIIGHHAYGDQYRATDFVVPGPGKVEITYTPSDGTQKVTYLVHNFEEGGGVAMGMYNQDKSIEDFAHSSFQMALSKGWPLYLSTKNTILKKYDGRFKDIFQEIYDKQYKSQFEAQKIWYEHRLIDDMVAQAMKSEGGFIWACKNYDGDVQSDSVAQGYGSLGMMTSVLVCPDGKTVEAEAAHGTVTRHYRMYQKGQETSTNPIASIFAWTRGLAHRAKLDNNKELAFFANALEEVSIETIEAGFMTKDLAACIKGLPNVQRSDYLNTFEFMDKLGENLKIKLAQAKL
KDM4C inh = blocks human GASC-1 (KDM4C) demethylase activity | Q9H3R0 | GST-KDM4C 2-372, H3K9me3 peptide, LANCE TR-FRET | inhibition, % at 12.5 µM | 96,000 compounds, 0.15% hits | AID 720574;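 active = mean replicate inhibition above about 25%, with at least 55% of replicates also reaching it, limit read from the data, passing the limit was not always enough; inconclusive = only one of those two conditions met; inactive = neither condition met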
Target sequence (Q9H3R0 2-372 limits assumed): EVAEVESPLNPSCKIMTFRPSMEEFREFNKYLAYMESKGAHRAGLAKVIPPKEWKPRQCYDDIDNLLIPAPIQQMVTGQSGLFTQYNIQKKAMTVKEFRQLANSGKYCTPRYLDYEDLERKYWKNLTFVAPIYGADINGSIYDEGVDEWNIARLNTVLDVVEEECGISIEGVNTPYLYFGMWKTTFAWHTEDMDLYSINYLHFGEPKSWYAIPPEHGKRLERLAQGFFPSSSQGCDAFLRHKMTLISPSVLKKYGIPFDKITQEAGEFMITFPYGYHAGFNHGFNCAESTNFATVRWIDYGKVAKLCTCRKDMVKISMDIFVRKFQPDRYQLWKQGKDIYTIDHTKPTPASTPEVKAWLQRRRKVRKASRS
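Test system: N-terminal GST-fused human GASC-1 (KDM4C) fragment, residues 2-372; quantity: GASC-1 enzyme at 10 nM final in reaction; dosing: single dose; schedule: 30 min demethylation and 1 h detection at room temperature; signal: LANCE TR-FRET, excitation 340 nm, emissions 618 and 671 nm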
T cruzi growth-2 = blocks T. cruzi growth in NIH3T3 host cells | shares compounds with T cruzi growth-1 | 5,600 compounds, 72% hits | inhibition, % at 8.35 µM | T. cruzi beta-gal in NIH3T3, GalScreen luminescence, 90 h;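 active = mean replicate inhibition above about 95% and at least 55% of replicates individually reaching it, limit read from the data; inconclusive = only one of the two criteria is met; inactive = neither criterion is met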
T cruzi growth-3 = Trypanosoma cruzi proliferation inhibition | T. cruzi beta-gal in NIH3T3, GalScreen luminescence, 90 h | 5,600 compounds, 21% hits | inhibition, % at 2.09 µM | shares compounds with T cruzi growth-1;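 active = mean inhibition above about 95%, with at least 55% of replicates also reaching it, limit read from the data; inconclusive = meets just one of the two conditions; inactive = meets neither condition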
3T3 cytotox = NIH/3T3 (mouse) viability loss | shares compounds with T cruzi growth-1 | NIH/3T3 viability, CellTiter-Glo ATP luminescence, 90 h | cytotoxicity (signal decrease), % at 8.35 µM | 5,600 compounds, 14% hits | AID 651742;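 active = mean signal decrease across replicates above about 35% based on untreated-well scatter, with enough replicates individually passing, limit read from the data; inconclusive = no rule stated though some were filed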
NIH3T3 tox 2 = NIH/3T3 (mouse) viability loss | NIH/3T3 viability, CellTiter-Glo ATP luminescence, 90 h | inhibition, % at 24.9 µM | shares compounds with T cruzi growth-1 | AID 651744 | 5,600 compounds, 56% hits;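 active = mean loss of cell viability signal at or above a set limit, and enough replicates individually reaching it; inconclusive = meets only the mean limit or only the replicate share; inactive = meets neither condition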
Each line names hits and unclear results; the compound was inactive in the other large screens (follow-up assays come after a bar, where shown). Many of the other results were omitted from the sample, so hits are more common in it than they were.

C[C@@H]1CN([C@H](C)CO)S(=O)(=O)c2ccc(C#Cc3cccc(F)c3)cc2O[C@@H]1CN(C)C	none
C[C@@H]1CN([C@H](C)CO)C(=O)CCCn2nncc2CO[C@H]1CN(C)C(=O)Nc1ccc(C(C)(C)C)cc1	none
Cc1ccc(S(=O)(=O)Nc2cccc3c2O[C@H](CN(C)CC2CC2)[C@@H](C)CN([C@@H](C)CO)C3=O)cc1	none (no result: IDH1 R132H inh)
C[C@@H]1CN([C@H](C)CO)C(=O)c2cccc(NS(C)(=O)=O)c2O[C@@H]1CN(C)S(=O)(=O)c1ccc(Cl)cc1	none
CNC[C@H]1OCCCC[C@H](C)Oc2ccc(NC(=O)c3ccccc3)cc2C(=O)N([C@H](C)CO)C[C@@H]1C	T cruzi growth-1 inconclusive (no result: IDH1 R132H inh) | T cruzi growth-2 99 | T cruzi growth-3 inactive | 3T3 cytotox inactive | NIH3T3 tox 2 inactive
COc1ccc(S(=O)(=O)NCc2ccccn2)c(C)c1C	none (no result: T cruzi growth-1, KDM4C inh)
Cc1noc(C)c1NC(=O)Nc1ccc2c(c1)C(=O)N([C@@H](C)CO)C[C@@H](C)[C@H](CN(C)S(=O)(=O)c1ccc(F)cc1)O2	none
CCCc1nc(C(C)(C)O)c(C(=O)OCc2oc(=O)oc2C)n1Cc1ccc(-c2ccccc2-c2nn[nH]n2)cc1	none (no result: T cruzi growth-1, KDM4C inh)
O=C(Nc1ccccc1)N1CCCCN2[C@H](CO)[C@@H](c3ccc(-c4ccccc4)cc3)[C@@H]2C1	T cruzi growth-1 inconclusive (no result: IDH1 R132H inh) | T cruzi growth-2 109 | T cruzi growth-3 inactive | 3T3 cytotox inactive | NIH3T3 tox 2 104
O=C(Nc1ccc(F)cc1)N1CCCCN2[C@H](C1)[C@H](c1ccc(C#Cc3ccccc3)cc1)[C@@H]2CO	T cruzi growth-1 123 (no result: IDH1 R132H inh) | T cruzi growth-2 102 | T cruzi growth-3 inactive | 3T3 cytotox inactive | NIH3T3 tox 2 76
CO[C@H](CN(C)S(=O)(=O)c1cccc(Cl)c1)[C@@H](C)CN([C@H](C)CO)S(=O)(=O)c1cccc(Cl)c1	T cruzi growth-1 118.0 | T cruzi growth-2 inactive | T cruzi growth-3 inactive | 3T3 cytotox inactive | NIH3T3 tox 2 69.4
COc1ccc(C#Cc2ccc([C@H]3[C@H]4CN(C(=O)Nc5ccccc5F)CCCCN4[C@H]3CO)cc2)cc1	T cruzi growth-1 120 (no result: IDH1 R132H inh) | T cruzi growth-2 106 | T cruzi growth-3 inactive | 3T3 cytotox inactive | NIH3T3 tox 2 33
C[C@H](O)C#Cc1ccc([C@H]2[C@@H](CO)N3CCCCN(C(=O)c4ccncc4)C[C@@H]23)cc1	none (no result: IDH1 R132H inh)
CC(C)NC(=O)N1[C@H](CO)[C@@H](c2ccc(C#CC3CCCC3)cc2)[C@@H]1C#N	T cruzi growth-1 99 (no result: IDH1 R132H inh) | T cruzi growth-2 103 | T cruzi growth-3 inactive | 3T3 cytotox inactive | NIH3T3 tox 2 inactive
CN(C)C(=O)c1cccc(-c2ccc([C@H]3[C@H](CO)N4CCCCN(C(=O)C5CCCC5)C[C@@H]34)cc2)c1	T cruzi growth-1 inconclusive (no result: IDH1 R132H inh, KDM4C inh) | T cruzi growth-2 99.1 | T cruzi growth-3 inactive | 3T3 cytotox inactive | NIH3T3 tox 2 inactive
COCC(=O)Nc1ccc2c(c1)OC[C@H](C)N(C(=O)c1cccnc1)C[C@@H](C)[C@H](OC)CN(C)C2=O	none
CN(c1ccc(C(=O)NCc2cccnc2)cc1)S(C)(=O)=O	none (no result: T cruzi growth-1, KDM4C inh)
CO[C@H]1CN(C)C(=O)c2cc(NC(=O)C3CCC3)ccc2OC[C@H](C)N(C(=O)CN(C)C)C[C@H]1C	none (no result: T cruzi growth-1)
Cc1ccc([N+](=O)[O-])cc1NC(=O)CCn1cnc2ccccc2c1=O	none (no result: T cruzi growth-1, KDM4C inh)
C[C@H](O)C#Cc1ccc([C@H]2[C@@H](CO)N3CCCCN(S(=O)(=O)c4ccccc4)C[C@@H]23)cc1	none (no result: IDH1 R132H inh)
C[C@H]1CCCCO[C@@H](CN(C)C)[C@@H](C)CN([C@@H](C)CO)C(=O)c2cc(NC(=O)Cc3ccccc3)ccc2O1	none
O=C1CN(Cc2ccc(F)cc2)C[C@@H]2[C@@H](c3ccc(Br)cc3)[C@H](CO)N12	none (no result: T cruzi growth-1, IDH1 R132H inh)
COc1ccc(NC(=O)N2CCCCN3[C@H](C2)[C@@H](c2ccc(-c4ccccc4F)cc2)[C@@H]3CO)cc1	none (no result: IDH1 R132H inh)
OC[C@H]1[C@H](c2ccc(Br)cc2)[C@@H]2CN(Cc3cncnc3)CCCCN12	T cruzi growth-1 109.7 (no result: IDH1 R132H inh) | T cruzi growth-2 96.9 | T cruzi growth-3 inactive | 3T3 cytotox inactive | NIH3T3 tox 2 inactive
CC(C)NC(=O)N(C)C[C@@H]1OCCCC[C@@H](C)Oc2ccc(NS(=O)(=O)c3cccs3)cc2C(=O)N([C@@H](C)CO)C[C@H]1C	none (no result: IDH1 R132H inh)
C[C@H]1CN([C@@H](C)CO)S(=O)(=O)c2ccc(C#CC(C)(C)O)cc2O[C@H]1CN(C)C(=O)C1CC1	none
CO[C@H]1CN(C)C(=O)c2ccc(NC(C)=O)cc2OC[C@H](C)N(S(=O)(=O)c2cn(C)cn2)C[C@@H]1C	none (no result: T cruzi growth-1, IDH1 R132H inh)
C[C@H](CO)N1C[C@H](C)[C@@H](CN(C)Cc2ccc(C(F)(F)F)cc2)OCCCC[C@H](C)Oc2ccc(NS(=O)(=O)c3cccs3)cc2C1=O	T cruzi growth-1 inconclusive (no result: IDH1 R132H inh) | T cruzi growth-2 98.8 | T cruzi growth-3 105.1 | 3T3 cytotox 43.8 | NIH3T3 tox 2 106.1
CCCNC(=O)N1CC(=O)N2[C@@H](CO)[C@H](c3ccc(C#CCC4CCCC4)cc3)[C@@H]2C1	none (no result: T cruzi growth-1, IDH1 R132H inh)
Cc1ccc(S(=O)(=O)N(C)C[C@H]2Oc3ccc(NS(=O)(=O)c4ccc(Cl)cc4)cc3C(=O)N([C@H](C)CO)C[C@H]2C)cc1	T cruzi growth-1 100 | T cruzi growth-2 96 | T cruzi growth-3 inactive | 3T3 cytotox inactive | NIH3T3 tox 2 36
C[C@H](NC(=O)C[C@@H]1CC[C@@H]2[C@H](COC[C@H](O)CN2C)O1)c1ccccc1	none (no result: IDH1 R132H inh)
C[C@@H]1CN([C@@H](C)CO)C(=O)c2cccc(NS(C)(=O)=O)c2O[C@H]1CN(C)C(=O)Nc1ccc(C(F)(F)F)cc1	none (no result: T cruzi growth-1)
C/C=C/c1ccc2c(c1)O[C@@H](CN(C)C(=O)c1ccccn1)[C@@H](C)CN([C@H](C)CO)S2(=O)=O	none
N#C[C@H]1[C@@H](c2ccc(C#Cc3ccc(F)cc3)cc2)[C@H](CO)N1C(=O)C1CCCC1	none (no result: IDH1 R132H inh)
O=C(NCC[C@H]1CC[C@H](NC(=O)c2cnccn2)[C@@H](CO)O1)c1ccc2c(c1)OCO2	none (no result: T cruzi growth-1)
CC1(C)O[C@@H]2C[C@H]3[C@@H]4C[C@H](F)C5=CC(=O)C=C[C@]5(C)[C@H]4[C@@H](O)C[C@]3(C)[C@]2(C(=O)CO)O1	none (no result: T cruzi growth-1, KDM4C inh)

From PubChem
